Compound activity: PubChem, several laboratories
RBBP9 inh: human RBBP9 hydrolase inhibition | O75884 | recombinant RBBP9, FP-Rh probe fluorescence polarization | inhibition, % at 7.94 µM | 220,000 compounds, 0.2% hits | AID 1515;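 active means inhibition above the campaign mean of all tested compounds plus 3 SD, cut at about 14% in these data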
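System: RBBP9 protein / Quantity: 2.5 µM RBBP9 dispensing solution, before mixing / Also added: Serine-hydrolase probe FP-Rh, 375 nM pre-mixing / Dosing: 7.94 µM single dose, 0.794% DMSO / Timing: enzyme-compound preincubation 30 min, then probe labeling 45 min, 25 °C / Signal: FP readout at 525/598 nm / Controls: DMSO-treated enzyme wells and wells lacking RBBP9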
p47phox inh: inhibitors of human p47phox binding | AID 1274 | p47phox/p22phox peptide binding, fluorescence polarization, 2 h | P14598 | inhibition, % at 24.7 µM | 220,000 compounds, 0.53% hits;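 active means inhibition above about 30%, limit read from the data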
Target sequence (P14598 whole entry, looked up): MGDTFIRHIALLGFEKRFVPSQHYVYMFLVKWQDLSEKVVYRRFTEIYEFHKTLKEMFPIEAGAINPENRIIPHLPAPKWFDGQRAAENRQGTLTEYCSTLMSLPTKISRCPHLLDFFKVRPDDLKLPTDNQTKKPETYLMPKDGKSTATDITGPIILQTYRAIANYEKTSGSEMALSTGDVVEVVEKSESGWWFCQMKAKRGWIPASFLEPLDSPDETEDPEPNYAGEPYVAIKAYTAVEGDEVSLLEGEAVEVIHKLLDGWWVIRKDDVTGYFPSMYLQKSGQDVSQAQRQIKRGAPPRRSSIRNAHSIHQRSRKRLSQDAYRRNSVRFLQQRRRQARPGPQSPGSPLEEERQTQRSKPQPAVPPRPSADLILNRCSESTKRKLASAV
14-3-3 Bad PPI: disrupts binding of bovine 14-3-3 zeta to phospho-Bad peptide; TR-FRET 14-3-3zeta/Dy647-pBad peptide displacement, 1 h; inhibition, % at 21.7 µM; AID 781; P63103; 220,000 compounds, 0.71% hits;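 active means inhibition above about 70%, limit read from the data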
WT yeast gro inh: growth inhibition of WT yeast, mitochondrial fusion screen; mitochondrial fusion phenotypic screen, WT strain; inhibition, % at 10 µM; 190,000 compounds, 2.1% hits; in the data active means inhibition above about 58%; tested in S. cerevisiae
ROMK mod: modulates human ROMK potassium channel activity | Tet-inducible ROMK, thallium flux fluorescence; actives lie on both sides | B-score at 10 µM | 130,000 compounds, 2% hits | AID 1918;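 active means signal ratio slope over the read window, or its plate-corrected B-score, at least 3 SD from the plate mean, either direction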;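 further: B-score of the F/F0 ratio slope over 7 to 12 s after thallium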
Cl transport mod: KCC2 (human) Cl- transport modulation; B-score of Tl+ flux slope (higher = more flux/activation; lower = inhibition) at 10 µM; KCC2 cells, thallium flux FluoZin-2 fluorescence; Q9H2X9; 190,000 compounds, 2.2% hits;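 active means thallium flux slope and its plate-corrected score both differing from the plate sample mean at a set confidence after two filtering rounds, in either direction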;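 further: slope of fluorescence scaled to starting intensity during 10 to 20 s after thallium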
ROMK retest: retested hit modulating human ROMK potassium channel | shares compounds with ROMK mod | ROMK thallium flux, fluorescence ratio; active compounds read low | 3,000 compounds, 54% hits | normalized thallium flux (F/F0 slope) at 10 µM;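 active means Flux at 10 µM at least 3 SD below or above vehicle control mean in one or both replicates; inconclusive means no clear call, values can overlap the other calls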
Of the large screens only hits and unclear results are named; the others gave an inactive call (follow-up assays come after a bar, where shown). Rows were chosen to be rich in hits. Some 5.8% of all compounds tested hit in one or more screens of this group.

COc1ccccc1/C=C/C=N/NC(=O)CC1C(=O)NN=C1C (stereo not drawn)	ROMK mod -11 (no result: WT yeast gro inh) | ROMK retest inactive
O=c1cc2c(nn1Cc1cccc([N+](=O)[O-])c1)-c1ccccc1CC2	ROMK mod -8.3 | ROMK retest 0.053
CCC(=O)N1CCc2cc(S(=O)(=O)N3CCN(c4ccccn4)CC3)ccc21	ROMK mod 3.57 | ROMK retest inactive
COc1cc(NC(=O)COc2ccc(-n3cnnn3)cc2)c(OC)cc1Cl	none (no result: ROMK mod) | ROMK retest inactive
Cc1ccc(C)c(C(=O)OCC(=O)Nc2ccc(N3CCOCC3)cc2)c1	none (no result: Cl transport mod)
Cc1nnc(SCC(=O)Nc2c(C)n(C)n(-c3ccccc3)c2=O)n1Cc1ccccc1	none
O=C(CSc1ccccc1C(=O)O)NC1CCCCCC1	none (no result: WT yeast gro inh, ROMK mod)
CSCCC(NS(=O)(=O)c1ccc(Cl)cc1)C(=O)OCC(=O)c1ccc(F)cc1 (stereo not drawn)	none
O=C(N/N=C/c1cn(-c2cccs2)nc1-c1ccccc1)c1ccc(O)cc1	ROMK mod -3.5 | ROMK retest 0.059
Cc1cc(/C=C2\SC(=S)NC2=O)c(C)n1-c1cccc(O)c1	none (no result: WT yeast gro inh, ROMK mod) | ROMK retest 0.053
Cc1ccc(NC(=O)C(=O)NCCCN2CCOCC2)c(C)c1	none (no result: WT yeast gro inh)
C=CCN1C(c2cccc(C(F)(F)F)c2)=CS/C1=C(/C#N)c1nnc(N2CCOCC2)n1-c1ccccc1	ROMK mod -4.6 | ROMK retest 0.047
CC(C)Cn1c(N)c(C(=O)COC(=O)c2ccc(Cl)cc2)c(=O)n(C)c1=O	none
Cc1nn(C)cc1-c1n[nH]c(=S)n1-c1ccc(F)cc1	none
COc1ccc(N2C(=O)CSC23C(=O)Nc2ccccc23)cc1OC (stereo not drawn)	none (no result: ROMK mod) | ROMK retest inactive
CCOc1ccccc1CN1CCN(Cc2ccon2)CC1CCO (stereo not drawn)	none (no result: WT yeast gro inh, ROMK mod)
Clc1cccc2c1Sc1ccccc1CC2N1CCNCC1 (stereo not drawn)	ROMK mod -3.1 | ROMK retest 0.051
CCOC(=O)NC(=O)C(/C=N/c1sccc1C(=O)OC)=C(\C)O	none
CCOc1ccc2nc(NC(=O)C(NS(=O)(=O)c3cccc4nsnc34)C(C)C)sc2c1 (stereo not drawn)	none (no result: ROMK mod) | ROMK retest 0.056
Cc1cc2c(cc1C)N(C(=O)CSc1nncn1C)C(C)(C)c1ssc(=S)c1-2	ROMK mod -3.5 | ROMK retest 0.064
Cc1cccc(/C=N/n2c(-c3cc(-c4ccccc4)n[nH]3)n[nH]c2=S)c1	none (no result: ROMK mod)
Cc1cc(C)nc(/N=C(\N)Nc2ccccc2-c2ccccc2)n1	ROMK mod -4.8 | ROMK retest 0.053
Cc1oc(-c2cccs2)nc1CN1CCC(CO)(CCOc2ccccc2)CC1	none
COc1ccc(/C=N/NC(=O)c2cccnc2)cc1COc1ccc([N+](=O)[O-])cc1	ROMK mod 4.7 (no result: WT yeast gro inh) | ROMK retest inactive
COc1ccccc1C/C(N)=N/OC(=O)c1ccc2c(c1)OCO2	ROMK mod -3.1 (no result: Cl transport mod) | ROMK retest inactive
CCn1cc(C(=S)N2CCC(C(N)=O)CC2)c2ccccc21	none
CCN(CC)C(=O)c1cn(CCC#N)nc1-c1ccc(F)cc1	none
O=C(Nc1cccc(S(=O)(=O)N2CCCC2)c1)c1cc(-c2ccccn2)nc2ccccc12	none
c1cc(CNCC2CCCO2)ccn1 (stereo not drawn)	none
Cc1cc(C(C)(C)C)cc(C)c1Cn1c2[n+](c3ccc(C(F)(F)F)cc31)CCCCC2	ROMK mod -4.9 | ROMK retest 0.048
O=C1c2cccc3c(N4CCCCC4)ccc(c23)C(=O)N1CCO	ROMK mod -5.3 | ROMK retest 0.035
CCNC(=O)Nn1c(-c2ccccc2)nc2ccccc2c1=O	none (no result: ROMK mod, Cl transport mod)
NNC(=O)c1ccc(O)cc1O	none
Cc1cc(/C=N/NC(=O)C(O)(c2ccccc2)c2ccccc2)c(C)n1-c1ccccc1	ROMK mod 2.7 | ROMK retest 0.097
COc1ccc(C(=O)NCc2ccc(S(N)(=O)=O)cc2)cc1[N+](=O)[O-]	ROMK mod -13 | ROMK retest inactive
